# In ChEMBL document CHEMBL5058577, “EUbOPEN Chemogenomics Library 2 (Multiplex)” (2022):
# Tested on: HEK-293T
# Test: Multiplex assay against HEK293T
# Type: toxicity, cell-based
# Conditions: human
# Outline: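 Tubulin, mitochondrial-mass and membrane-permeability phenotypes are per cents of healthy-nucleus cells. Cells were gated by CellPathfinder machine learning into Hoechst high-intensity objects or normal cells, normal cells into healthy, pyknosed or fragmented nuclei, and pyknosed cells into mitotic or apoptotic. Before that, live cells stained at seeding with Hoechst33342, BioTracker Green Microtubule Cytoskeleton Dye, MitoTracker Red and Annexin V Alexa Fluor 680 were imaged on a CQ1 microscope at 37°C and 5% CO2 after compound addition.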
# [1] = 12 h, 1 µM, compound concentration 1 uM, replicate 1
# [2] = 12 h, 1 µM, compound concentration 1 uM, replicate 2
# [3] = 12 h, 10 µM, compound concentration 10 uM, replicate 1
# [4] = 12 h, 10 µM, compound concentration 10 uM, replicate 2
# [5] = 24 h, 1 µM, compound concentration 1 uM, replicate 1
# [6] = 24 h, 1 µM, compound concentration 1 uM, replicate 2
# [7] = 24 h, 10 µM, compound concentration 10 uM, replicate 1
# [8] = 24 h, 10 µM, compound concentration 10 uM, replicate 2
# [9] = 48 h, 1 µM, compound concentration 1 uM, replicate 1
# [10] = 48 h, 1 µM, compound concentration 1 uM, replicate 2
# [11] = 48 h, 10 µM, compound concentration 10 uM, replicate 1
# [12] = 48 h, 10 µM, compound concentration 10 uM, replicate 2
compound,measurement,setting,value
COc1cccc2c1c(NS(=O)(=O)c1ccc(Cl)s1)nn2Cc1cccc(CNC(=O)C(C)(C)O)c1,Population Apoptotic (%),[1],31%
same,Population Fragmented Nuclei (%),[1],6%
same,Population Healthy Nuclei (%),[1],82%
same,Population Hoechst High Intensity Objects (%),[1],6%
same,Population Membrane Permeable-Phenotype (%),[1],0%
same,Population Mitochondria Different-Phenotype (%),[1],39%
same,Population Mitotic Cells (%),[1],68%
same,Population Normal (%),[1],93%
same,Population Pyknosed Nuclei (%),[1],10%
same,Population Tubulin-Different-Phenotype (%),[1],26%
same,Total Cell Count,[1],469
same,Population Apoptotic (%),[2],34%
same,Population Fragmented Nuclei (%),[2],7%
same,Population Healthy Nuclei (%),[2],77%
same,Population Hoechst High Intensity Objects (%),[2],10%
same,Population Mitochondria Different-Phenotype (%),[2],52%
same,Population Mitotic Cells (%),[2],65%
same,Population Normal (%),[2],89%
same,Population Pyknosed Nuclei (%),[2],15%
same,Population Tubulin-Different-Phenotype (%),[2],23%
same,Total Cell Count,[2],315
same,Population Apoptotic (%),[3],42%
same,Population Fragmented Nuclei (%),[3],6%
same,Population Healthy Nuclei (%),[3],80%
same,Population Hoechst High Intensity Objects (%),[3],7%
same,Population Membrane Permeable-Phenotype (%),[3],0%
same,Population Mitochondria Different-Phenotype (%),[3],51%
same,Population Mitotic Cells (%),[3],57%
same,Population Normal (%),[3],92%
same,Population Pyknosed Nuclei (%),[3],12%
same,Population Tubulin-Different-Phenotype (%),[3],38%
same,Total Cell Count,[3],356
same,Population Apoptotic (%),[4],35%
same,Population Fragmented Nuclei (%),[4],5%
same,Population Healthy Nuclei (%),[4],78%
same,Population Hoechst High Intensity Objects (%),[4],11%
same,Population Mitochondria Different-Phenotype (%),[4],69%
same,Population Mitotic Cells (%),[4],65%
same,Population Normal (%),[4],88%
same,Population Pyknosed Nuclei (%),[4],16%
same,Population Tubulin-Different-Phenotype (%),[4],33%
same,Total Cell Count,[4],280
same,Population Apoptotic (%),[5],26%
same,Population Fragmented Nuclei (%),[5],7%
same,Population Healthy Nuclei (%),[5],81%
same,Population Hoechst High Intensity Objects (%),[5],2%
same,Population Membrane Permeable-Phenotype (%),[5],0%
same,Population Mitochondria Different-Phenotype (%),[5],22%
same,Population Mitotic Cells (%),[5],73%
same,Population Normal (%),[5],97%
same,Population Pyknosed Nuclei (%),[5],11%
same,Population Tubulin-Different-Phenotype (%),[5],17%
same,Total Cell Count,[5],617
same,Population Apoptotic (%),[6],44%
same,Population Fragmented Nuclei (%),[6],6%
same,Population Healthy Nuclei (%),[6],84%
same,Population Hoechst High Intensity Objects (%),[6],7%
same,Population Mitochondria Different-Phenotype (%),[6],37%
same,Population Mitotic Cells (%),[6],55%
same,Population Normal (%),[6],92%
same,Population Pyknosed Nuclei (%),[6],8%
same,Population Tubulin-Different-Phenotype (%),[6],15%
same,Total Cell Count,[6],357
same,Population Apoptotic (%),[7],40%
same,Population Fragmented Nuclei (%),[7],10%
same,Population Healthy Nuclei (%),[7],73%
same,Population Hoechst High Intensity Objects (%),[7],5%
same,Population Membrane Permeable-Phenotype (%),[7],0%
same,Population Mitochondria Different-Phenotype (%),[7],34%
same,Population Mitotic Cells (%),[7],60%
same,Population Normal (%),[7],94%
same,Population Pyknosed Nuclei (%),[7],16%
same,Population Tubulin-Different-Phenotype (%),[7],23%
same,Total Cell Count,[7],462
same,Population Fragmented Nuclei (%),[8],9%
same,Population Healthy Nuclei (%),[8],77%
same,Population Mitochondria Different-Phenotype (%),[8],46%
same,Population Pyknosed Nuclei (%),[8],12%
same,Population Tubulin-Different-Phenotype (%),[8],22%
same,Total Cell Count,[8],384
same,Population Apoptotic (%),[9],16%
same,Population Fragmented Nuclei (%),[9],10%
same,Population Healthy Nuclei (%),[9],83%
same,Population Hoechst High Intensity Objects (%),[9],2%
same,Population Membrane Permeable-Phenotype (%),[9],0%
same,Population Mitochondria Different-Phenotype (%),[9],18%
same,Population Mitotic Cells (%),[9],83%
same,Population Normal (%),[9],97%
same,Population Pyknosed Nuclei (%),[9],6%
same,Population Tubulin-Different-Phenotype (%),[9],11%
same,Total Cell Count,[9],1062
same,Population Apoptotic (%),[10],28%
same,Population Fragmented Nuclei (%),[10],11%
same,Population Membrane Permeable-Phenotype (%),[10],2%
same,Population Mitochondria Different-Phenotype (%),[10],21%
same,Population Mitotic Cells (%),[10],71%
same,Population Pyknosed Nuclei (%),[10],4%
same,Population Tubulin-Different-Phenotype (%),[10],10%
same,Total Cell Count,[10],591
same,Population Apoptotic (%),[11],26%
same,Population Fragmented Nuclei (%),[11],16%
same,Population Healthy Nuclei (%),[11],72%
same,Population Hoechst High Intensity Objects (%),[11],4%
same,Population Membrane Permeable-Phenotype (%),[11],0%
same,Population Mitochondria Different-Phenotype (%),[11],25%
same,Population Mitotic Cells (%),[11],73%
same,Population Normal (%),[11],95%
same,Population Pyknosed Nuclei (%),[11],10%
same,Population Tubulin-Different-Phenotype (%),[11],16%
same,Total Cell Count,[11],646
same,Population Apoptotic (%),[12],35%
same,Population Fragmented Nuclei (%),[12],8%
same,Population Healthy Nuclei (%),[12],83%
same,Population Mitochondria Different-Phenotype (%),[12],27%
same,Population Mitotic Cells (%),[12],65%
same,Population Pyknosed Nuclei (%),[12],7%
same,Population Tubulin-Different-Phenotype (%),[12],12%
same,Total Cell Count,[12],550
